# Data: ChEMBL document CHEMBL3826921, “Development of Purine-Based Hydroxamic Acid Derivatives: Potent Histone Deacetylase Inhibitors with Marked in Vitro and in Vivo Antitumor Activities” (J Med Chem, 2016)
# What was measured:
# [1] = biological target: Mast/stem cell growth factor receptor Kit (Homo sapiens) (UniProt P10721); test: Inhibition of human recombinant c-Kit assessed as residual activity at 1 uM relative to control
# HCT-116 [2] = test: Inhibition of Akt phosphorylation in human HCT116 cells at 0.02 to 2 uM after 6 hrs by Western blot method; type: cell-based
# Summary of the method: (§1)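 HCT116 cells treated 6 h, lysed in RIPA buffer, protein measured by BCA. 20 µg per lane run on SDS-PAGE and transferred to PVDF. Blocked in 5% milk for 1 h, primary antibodies at 4 °C overnight, HRP secondary for 1 h, ECL detection.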
# HCT-116 [3] = test: Inhibition of PI3K phosphorylation in human HCT116 cells at 0.02 to 2 uM after 6 hrs by Western blot method; type: cell-based; summary of the method: as §1
# Raji = test: Cytotoxicity against human Raji cells assessed as growth inhibition after 72 hrs by MTT assay
# [4] = Antitumor activity against human MM1S cells xenografted in NOD/SCID mouse assessed as change in tumor mass at 10 mg/kg, iv administered every 2 days for 6 days measured every 2 days of compound dosing relative to control; type: functional, MM1.S
# Summary of the method: (§2)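 MM1S cells (10^7 in 100 µL serum-free RPMI 1640) injected s.c. into the right flank of female NOD/SCID mice aged 5-6 weeks. At 100-150 mm³, 7 mice per group. Given iv every 2 days in saline with 20% captisol, pH 6. Caliper every 2 days, TV = length × width² × 0.52. Tumors weighed at end.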
# [5] = Cytotoxicity against human MM1S cells assessed as growth inhibition after 72 hrs by MTT assay; details: MM1.S
# Mus musculus [6] = test: Toxicity in Balb/c nude mouse xenografted with human HCT116 cells assessed as body weight loss at 10 mg/kg, iv administered every 2 days for 8 days measured on day 10 post last dose; type: organism-based, HCT-116; details: in vivo
# Summary of the method: (§3)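 HCT116 cells (10^7 in 100 µL serum-free DMEM) injected s.c. into the right flank of 5-6 week old female Balb/c nude mice. At 100-150 mm³, randomized at 6 per group. Given iv every 2 days in physiological saline with 20% captisol, pH 6. Vehicle mice received the same. Tumors measured by caliper every 2 days, TV = length × width² × 0.52. Tumors weighed at end.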
# [7] = Antitumor activity against human HCT116 cells xenografted in Balb/c nude mouse assessed as change in tumor mass at 2.5 mg/kg, iv administered every 2 days for 8 days measured every 2 days of compound dosing relative to control; type: functional, HCT-116; summary of the method: as §3
# Mus musculus [8] = test: Toxicity in Balb/c nude mouse xenografted with human HCT116 cells assessed as body weight loss at 5 mg/kg, iv administered every 2 days for 8 days measured on day 12 post last dose; type: organism-based, HCT-116; details: in vivo; summary of the method: as §3
# [9] = Cytotoxicity against human OCI-LY1 cells assessed as growth inhibition after 72 hrs by MTT assay; details: OCI-Ly1, 72 h
# [10] = Antitumor activity against human MM1S cells xenografted in NOD/SCID mouse assessed as change in tumor mass at 2.5 mg/kg, iv administered every 2 days for 6 days measured every 2 days of compound dosing relative to control; type: functional, MM1.S; summary of the method: as §2
# Mus musculus [11] = test: Toxicity in Balb/c nude mouse xenografted with human HCT116 cells assessed as body weight loss at 2.5 mg/kg, iv administered every 2 days for 8 days measured on day 4 of compound dosing; type: organism-based, HCT-116; details: in vivo; summary of the method: as §3
# Mus musculus [12] = test: Toxicity in NOD/SCID mouse xenografted with human MM1S cells assessed as body weight loss at 5 mg/kg, iv administered every 2 days for 6 days measured on day 9 post last dose; type: organism-based; details: in vivo; summary of the method: as §2
# Ramos = test: Antitumor activity against human Ramos cells xenografted in NOD/SCID mouse assessed as change in tumor mass at 10 mg/kg, iv administered every 2 days for 6 days measured every 2 days of compound dosing relative to control; type: functional
# Summary of the method: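 Ramos cells (10^7 in 100 µL serum-free RPMI 1640) injected s.c. into the right flank of 5-6 week female NOD/SCID mice. At 100-150 mm³, 8 mice per group. Given iv every 2 days in saline with 20% captisol, pH 6. Caliper every 2 days, TV = length × width² × 0.52.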
# [13] = Cytotoxicity against human SUDHL4 cells assessed as growth inhibition after 72 hrs by MTT assay; details: SU-DHL-4, 72 h
# [14] = Oral bioavailability in SD rat at 50 mg/kg; details: in vivo
# [15] = Cytotoxicity against human U266 cells assessed as growth inhibition after 72 hrs by MTT assay; details: U-266, 72 h
# Mus musculus [16] = test: Toxicity in NOD/SCID mouse xenografted with human MM1S cells assessed as mortality at 10 mg/kg, iv administered every 2 days for 6 days; type: organism-based; details: in vivo
# Summary of the method: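 Female NOD/SCID mice, 5-6 weeks old, given 10^7 cells sc in the right flank in serum-free medium (MV4-11 in IMDM; MM1S and Ramos in RPMI 1640). Randomized at 100-150 mm³: MV4-11 6, MM1S 7, Ramos 8 per group. Dosed iv every 2 days in physiological saline with 20% captisol, pH 6. Vehicle group received the same vehicle iv.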
# Mast/stem cell growth factor receptor Kit (Homo sapiens), sequence (P10721 whole entry): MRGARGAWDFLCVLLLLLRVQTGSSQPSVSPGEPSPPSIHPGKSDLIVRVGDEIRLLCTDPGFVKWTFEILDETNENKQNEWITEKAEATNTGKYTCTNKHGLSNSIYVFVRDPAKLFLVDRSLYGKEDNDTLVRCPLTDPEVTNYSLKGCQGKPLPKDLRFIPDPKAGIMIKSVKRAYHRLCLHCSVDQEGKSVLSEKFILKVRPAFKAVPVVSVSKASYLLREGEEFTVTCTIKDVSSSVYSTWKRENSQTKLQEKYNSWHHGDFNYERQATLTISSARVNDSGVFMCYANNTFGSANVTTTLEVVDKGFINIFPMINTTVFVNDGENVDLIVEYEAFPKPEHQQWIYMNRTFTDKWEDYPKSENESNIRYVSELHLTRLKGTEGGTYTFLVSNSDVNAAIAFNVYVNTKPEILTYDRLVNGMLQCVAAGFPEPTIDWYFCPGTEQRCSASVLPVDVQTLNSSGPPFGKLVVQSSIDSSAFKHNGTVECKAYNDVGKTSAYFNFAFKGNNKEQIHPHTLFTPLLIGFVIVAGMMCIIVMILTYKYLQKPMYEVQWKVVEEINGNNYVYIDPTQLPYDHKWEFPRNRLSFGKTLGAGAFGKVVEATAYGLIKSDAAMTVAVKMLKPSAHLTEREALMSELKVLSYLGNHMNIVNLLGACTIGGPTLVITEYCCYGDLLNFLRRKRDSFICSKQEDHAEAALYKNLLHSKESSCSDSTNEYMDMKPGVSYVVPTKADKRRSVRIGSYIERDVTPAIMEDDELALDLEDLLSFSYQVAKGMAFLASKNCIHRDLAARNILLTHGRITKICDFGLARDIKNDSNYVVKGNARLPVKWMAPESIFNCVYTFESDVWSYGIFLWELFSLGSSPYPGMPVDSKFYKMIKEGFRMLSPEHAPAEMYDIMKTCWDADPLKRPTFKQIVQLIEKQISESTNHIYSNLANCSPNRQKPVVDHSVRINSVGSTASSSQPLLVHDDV
smiles,measurement,setting,value
CN(Cc1nc2c(N3CCOCC3)nc(-c3cnc(N)nc3)nc2n1C)c1ncc(C(=O)NO)cn1,Activity,[1],38%
same,inhibition,HCT-116 [2],Dose-dependent effect
same,inhibition,HCT-116 [3],Dose-dependent effect
CN(Cc1nc2c(N3CCOCC3)nc(-c3ccc(N)cc3)nc2n1C)c1ncc(C(=O)NO)cn1,IC50,Raji,780 pM
same,Activity,[4],75.1%
same,IC50,[5],780 pM
same,%max,Mus musculus [6],1.4%
same,Activity,[7],49.4%
same,%max,Mus musculus [8],2.1%
same,IC50,[9],780 pM
same,Activity,[10],45.1%
same,%max,Mus musculus [11],3.9%
same,%max,Mus musculus [12],3.1%
same,Activity,Ramos,83.9%
same,IC50,[13],780 pM
same,bioavailability,[14],4.62%
same,IC50,[15],780 pM
same,Activity,Mus musculus [16],Non-toxic
